This is a sample that favours compounds with a hit; in the whole collection about 4.9% have one here.
NPY Y2 blocker: blocks the human neuropeptide Y Y2 receptor. actives 0.99% (n = 140,000). P49146. inhibition, % at 2.7 µM. NPY-Y2 expressing cells, antagonist mode. AID 793
Target sequence (P49146 whole entry, looked up): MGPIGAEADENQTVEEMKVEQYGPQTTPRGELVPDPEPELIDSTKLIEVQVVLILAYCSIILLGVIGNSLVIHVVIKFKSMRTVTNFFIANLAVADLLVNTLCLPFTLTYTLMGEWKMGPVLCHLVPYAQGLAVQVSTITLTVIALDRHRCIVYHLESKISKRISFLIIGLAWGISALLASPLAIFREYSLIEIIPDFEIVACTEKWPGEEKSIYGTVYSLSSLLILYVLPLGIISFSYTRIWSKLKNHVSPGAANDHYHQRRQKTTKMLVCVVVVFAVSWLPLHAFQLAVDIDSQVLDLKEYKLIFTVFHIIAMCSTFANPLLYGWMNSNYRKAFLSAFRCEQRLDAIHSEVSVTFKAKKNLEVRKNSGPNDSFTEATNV
RAM network inh: inhibitors of the yeast RAM network. S. cerevisiae dse1pr::URA3 reporter, 5-FOA growth OD615, 2 d; analog-sensitive cbk1-as2 kinase mutant strain. inhibition, % at 50 µM. actives 1.8% (n = 190,000). AID 868;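 active means inhibition above a set limit, 3 SD over mean compound inhibition, cut at about 8.4% in these data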;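 further: inhibition rescues growth on 5-FOA so higher OD means more RAM inhibition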
WT yeast gro inh: growth inhibition of WT yeast, mitochondrial fusion screen. inhibition, % at 10 µM. AID 1362. mitochondrial fusion phenotypic screen, WT strain. actives 2.1% (n = 190,000); in the data active means inhibition above about 58%; tested in S. cerevisiae
NPY-Y1 antag: blocks the human neuropeptide Y Y1 receptor; P25929; HEK293-CNG Y1 cells, membrane potential fluorescence; NPY at EC95, then isoproterenol; inhibition, % at 3.6 µM; actives 1% (n = 200,000); AID 1040;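 active means inhibition above the campaign mean inhibition of all tested compounds plus 3 SD, cut at about 20% in these data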
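Test system – HEK293 Y1/CNG channel cell line · Also added – NPY agonist 25 nM, then isoproterenol 1 µM plus Ro 20-1724 25 µM · Compound dosing – one concentration, 3.6 µM, in 0.4% DMSO · Schedule – compound incubation 1 h at room temperature, readout 45 min post-stimulation · Technique – fluorescence, membrane potential probe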
NPY-Y1 PAM-ag: potentiators or agonists of human neuropeptide Y receptor Y1; P25929; activation, % at 3.6 µM; actives 0.37% (n = 220,000); NPY-Y1 expressing cells, potentiator/agonist activation; in the data active means activation above about 33%, passing the limit was not always enough;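 further: cells stimulated with NPY at EC10 then isoproterenol at EC100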
NPY-Y2 PAM-ag: human NPY-Y2 potentiation or agonism, primary screen. P49146. cells expressing NPY-Y2, potentiator/agonist read-out. activation, % at 3.6 µM. actives 0.45% (n = 220,000). AID 1359; in the data active means activation above about 27%;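 further: cells stimulated with NPY near EC25 plus isoproterenol at EC100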
NPY1 antag conf: human NPY-Y1 antagonism, confirmation; HEK293-CNG NPY-Y1, membrane potential fluorescence, cAMP; NPY challenge against isoproterenol-raised cAMP; shares compounds with NPY-Y1 antag; actives 21% (n = 1,200); inhibition, % at 3.6 µM; in the data active means inhibition above about 20%
NPY2 antag ctr: counter-screen for NPY-Y1 antagonists: human NPY-Y2 antagonism | inhibition, % at 3.6 µM | HEK293 NPY-Y2 CNG membrane potential fluorescence; cells given NPY, then isoproterenol | shares compounds with NPY-Y1 antag | actives 28% (n = 1,200)
Large screens that a line does not name were inactive (follow-up assays come after a bar, where shown). Unless noted, no stated cut-off is given here; in the data, active means inhibition above about 17%; inactive means the rest.

C#CCn1c(=NC(=O)c2ccc(S(=O)(=O)N3CCCc4ccccc43)cc2)sc2cc(S(N)(=O)=O)ccc21	NPY-Y1 antag 24.2 | NPY1 antag conf inactive | NPY2 antag ctr 30.9
CCN(CC)CC(=O)Nc1sc2c(c1C(=O)c1ccccc1OC)CCC2	NPY-Y1 antag 22.5 (no result: NPY Y2 blocker) | NPY1 antag conf inactive | NPY2 antag ctr inactive
CSc1ccccc1NC(=O)CSCc1ccc(Br)cc1	NPY-Y1 antag 26.9 | NPY1 antag conf inactive | NPY2 antag ctr inactive
CCCN(CC1CC1)C(=S)Nc1ccc(Oc2ccccc2)cc1	none
O=C(NCCc1ccc(Cl)cc1)c1nnc(Cc2ccc(Cl)cc2)o1	none
O=C1/C(=C/c2ccccn2)SC(=S)N1NS(=O)(=O)c1ccccc1	NPY-Y1 antag 24 (no result: NPY Y2 blocker) | NPY1 antag conf inactive | NPY2 antag ctr inactive
Clc1ccc2nc(N3CCNCC3)nc(-c3ccccc3)c2c1	NPY-Y1 antag 26 | NPY1 antag conf inactive | NPY2 antag ctr 20
Cc1ccc(-n2cc(CN3CCNC(=O)CC3)c(-c3cccc(C)c3)n2)cc1	none (no result: NPY Y2 blocker)
O=C(c1ccco1)N1CCCN(C(=O)c2ccco2)CC1	none
COc1ccc(-c2cc(C(=O)Nc3ccccc3N3CCOCC3)c3ccccc3n2)cc1OC	NPY-Y1 antag 29.6 (no result: NPY Y2 blocker) | NPY1 antag conf inactive | NPY2 antag ctr inactive
CC(C)C(NC(=O)c1ccccc1)C(=O)OCc1cc([N+](=O)[O-])cc2c1OCOC2 (configuration not stated)	none
c1ccc(-c2ccc(-n3ccnc3)cc2)cc1	none
CC(C)CCNC(=O)c1cccc(S(=O)(=O)N2CCc3ccccc32)c1	none
Cc1ccc(-n2nnnc2SCC(=O)NC2CCCc3ccccc32)cc1 (configuration not stated)	none
CCOC(=O)C1=C(C)NC(=O)NC1c1ccc(OC(C)C(=O)O)c(OC)c1 (configuration not stated)	none
CC(=O)O/N=C(\N)Cc1ccc(-c2csnn2)cc1	none (no result: NPY Y2 blocker, RAM network inh, WT yeast gro inh, NPY-Y1 antag)
CN(Cc1ccccc1)CC(O)COc1ccc(CNCc2ccc(Cl)s2)cc1 (configuration not stated)	NPY-Y1 antag 29.0 (no result: NPY Y2 blocker) | NPY1 antag conf 20.3 | NPY2 antag ctr 29.7
O=[N+]([O-])c1cccc(-c2nnc3ccc4ccccc4n23)c1	none
CCCOc1ccc(S(=O)(=O)NCc2ccc(OC)cc2)cc1	NPY-Y1 antag 28 | NPY1 antag conf inactive | NPY2 antag ctr inactive
Nc1ccccc1-c1nnc(SCc2ccccc2Cl)[nH]c1=O	none
COc1ccc(CN2C(=O)c3ccccc3C2C(=O)NC2CCC(C)CC2)c(OC)c1 (configuration not stated)	NPY-Y1 antag 22.6 (no result: NPY Y2 blocker) | NPY1 antag conf inactive | NPY2 antag ctr inactive
COc1ccc(CN2C(=O)c3ccccc3C2C(=O)NC2CCCC(C)C2C)c(OC)c1 (configuration not stated)	NPY-Y1 antag 35.9 (no result: NPY Y2 blocker) | NPY1 antag conf inactive | NPY2 antag ctr inactive
Cc1ccc(Cn2nc(-c3ccccc3)nc2-c2ccccc2)cc1	NPY-Y1 antag 25.0 | NPY1 antag conf inactive | NPY2 antag ctr inactive
COc1ccc(C(c2c(C)n(C)n(-c3ccccc3)c2=O)c2c(C)n(C)n(-c3ccccc3)c2=O)cc1O	NPY-Y1 antag 56.5 (no result: NPY Y2 blocker) | NPY1 antag conf inactive | NPY2 antag ctr inactive
CCN(CC)CCCN(C(C)=O)c1nc(-c2cc(OC)ccc2OC)cs1	none
C#CCn1c(S(=O)(=O)Cc2ccc(OC)cc2)nc(-c2ccccc2)c1-c1ccccc1	NPY-Y1 antag 20 (no result: WT yeast gro inh) | NPY1 antag conf inactive | NPY2 antag ctr inactive
CC(C)CC1(C)NC(=O)N(CC(=O)Nc2cccc(S(=O)(=O)N(C)c3ccccc3)c2)C1=O (configuration not stated)	NPY-Y1 antag 50.7 (no result: NPY Y2 blocker) | NPY1 antag conf 45.9 | NPY2 antag ctr 50.5
OCCC1CN(CC(c2ccccc2)c2ccccc2)CCN1C1CCCC1 (configuration not stated)	NPY-Y1 antag 23 (no result: NPY Y2 blocker) | NPY1 antag conf inactive | NPY2 antag ctr inactive
COc1cccc(C2CC(c3cccs3)Nc3ncnn32)c1 (configuration not stated)	none
CCn1c2ccccc2c2cc(NC(=O)CSc3nnc(C4CC4)n3Cc3ccco3)ccc21	none
COc1ccc(-c2nnc(SCC(=O)c3ccc(C)o3)o2)cc1	none
COc1cc(OC)cc(C(=O)N[C@H](C(=O)OCc2cc(=O)oc3cc(C)ccc23)C(C)C)c1	none
Cc1nc(C)c(C(=O)Nc2ccccc2)s1	none
CC(=NCCN1CCOCC1)C1=C(O)c2ccccc2C1=O	none
Cc1ccc(C(C)C)c(OCc2nn(CC(=O)c3ccc(Cl)cc3)c3[n+]2CCCCC3)c1	NPY-Y1 antag 35 (no result: NPY Y2 blocker) | NPY1 antag conf inactive | NPY2 antag ctr 18
Cc1cc(S(=O)(=O)N2CCN(c3c(C)cccc3C)CC2)ccc1F	RAM network inh 10.2, NPY-Y1 antag 21.0 | NPY1 antag conf inactive | NPY2 antag ctr inactive
CN(C)CC(=O)c1ccc(-c2ccccc2)cc1	NPY-Y1 antag 20 | NPY1 antag conf inactive | NPY2 antag ctr inactive
CCN(CC)c1ccc(S(=O)(=O)N2CCOCC2)cc1NC(=O)CN1CCc2ccccc2C1	NPY-Y1 antag 23.1 (no result: NPY Y2 blocker) | NPY1 antag conf inactive | NPY2 antag ctr inactive
CCCCCCC(=O)Nc1c2c(nc3ccccc13)N(C)CC2	NPY-Y1 antag 24 | NPY1 antag conf inactive | NPY2 antag ctr inactive
O=C1NC(c2ccccc2)=C(c2nc3ccccc3s2)C(c2ccc(F)cc2)N1 (configuration not stated)	none
O=C(NCc1ccccc1)c1cc(-c2cccc(O)c2)on1	none (no result: NPY Y2 blocker)
CN(c1ccc(OCc2nnc(-c3ccccc3)o2)cc1)S(=O)(=O)c1ccccc1	NPY-Y1 antag 28 | NPY1 antag conf inactive | NPY2 antag ctr inactive
COc1ccc(CC2(CO)CCN(C/C=C/c3ccccc3OC)CC2)cc1	NPY-Y1 antag 27.1 (no result: NPY Y2 blocker) | NPY1 antag conf inactive | NPY2 antag ctr 23.1
CCCCOC(=O)Cn1c(=N)n(CCC)c2ccccc21	NPY-Y1 antag 39.6 | NPY1 antag conf inactive | NPY2 antag ctr inactive
O=C(NC1CCCCC1)c1cc([N+](=O)[O-])ccc1N1CCCCC1	none
Fc1cccc(Cc2noc(CN3CCN(C4CCc5ccccc5C4)CC3)n2)c1 (configuration not stated)	NPY-Y1 antag 24 (no result: NPY Y2 blocker) | NPY1 antag conf inactive | NPY2 antag ctr inactive
C=CCNC(=O)COC(=O)c1ccc(Cl)c(S(=O)(=O)N(Cc2ccccc2)c2ccccc2)c1	none
N#C/C(=N\Nc1cccc2ccccc12)c1nnc2n1CCCCC2	NPY-Y1 antag 20.3 | NPY1 antag conf inactive | NPY2 antag ctr inactive
Cc1onc(-c2ccc(Cl)cc2)c1-c1ccnc(SCC(=O)Nc2ccc(C(C)C)cc2)n1	none (no result: NPY Y2 blocker, RAM network inh, WT yeast gro inh, NPY-Y1 antag)
